In ChEMBL document CHEMBL4261585, “Synthesis of 1,2,3-triazole linked 4(3H)-Quinazolinones as potent antibacterial agents against multidrug-resistant Staphylococcus aureus” (Eur J Med Chem, 2018):
Values after ≈ are worked out from the molar mass of the structure shown.

How the values were obtained:
[1] = test system: Mycobacteroides abscessus; experiment: Antimycobacterial activity against Mycobacterium abscessus by pesto blue-dye based broth microdilution assay; type: functional
[2] = test system: Acinetobacter baumannii; experiment: Antibacterial activity against Acinetobacter baumannii BAA-1605 after 16 to 18 hrs by CLSI method; type: functional
Outline: (§1)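 Broth microdilution MIC per CLSI. A single colony from Mueller-Hinton agar is grown overnight in cation-supplemented Mueller-Hinton broth (37 °C, shaking, 18–24 h). Incubation is 37 °C for 16–18 h. MIC is the lowest concentration with no visible growth. Three independent runs, each in duplicate.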

[3] = test system: Escherichia coli; experiment: Antibacterial activity against Escherichia coli ATCC 25922 after 16 to 18 hrs by CLSI method; type: functional; outline: as §1
[4] = test system: Acinetobacter baumannii; experiment: Antibacterial activity against Acinetobacter baumannii BAA-1605 after 16 to 18 hrs in presence of PMBN by CLSI method; type: functional
Outline: (§2)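 MIC per CLSI broth microdilution with compound combined with a sub-lethal level of polymyxin B nonapeptide. Inoculum is ~10⁶ CFU/mL in cation-supplemented Mueller-Hinton broth. Incubation is 37 °C for 16–18 h. MIC is read as the absence of visible growth. Three independent runs, each in duplicate.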

[5] = test system: Klebsiella pneumoniae; experiment: Antibacterial activity against Klebsiella pneumoniae ATCC BAA-1705 after 16 to 18 hrs by CLSI method; type: functional; outline: as §1
[6] = test system: Mycobacterium tuberculosis; experiment: Antimycobacterial activity against Mycobacterium tuberculosis H37Rv ATCC 27294 after 7 days by pesto blue-dye based broth microdilution assay; type: functional; conditions: H37Rv ATCC 27294, 168 h
Outline: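 Broth microdilution in Middlebrook 7H9 with 10% ADC-Tween-80 (0.2% glycerol, 0.05% Tween-80). Compound is added from 10 mg/mL DMSO stocks as two-fold dilutions, 64–0.5 mg/L. Plates are incubated 7 days at 37 °C and read with PrestoBlue resazurin dye. MIC is the lowest concentration inhibiting visible growth, three replicates in duplicate.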

[7] = test system: Staphylococcus aureus; experiment: Antibacterial activity against methicillin-resistant Staphylococcus aureus NR10192 by CLSI method; type: functional
Outline: (§3)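 Broth microdilution to CLSI. A single colony from Mueller-Hinton agar is grown overnight in cation-supplemented MHB at 37 °C with shaking, 18–24 h. Levofloxacin is the reference. MIC is the lowest concentration with no visible growth, from three independent runs in duplicate.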

[8] = test system: Mycobacteroides chelonae; experiment: Antimycobacterial activity against Mycobacterium chelonae by pesto blue-dye based broth microdilution assay; type: functional
[9] = test system: Escherichia coli; experiment: Antibacterial activity against Escherichia coli ATCC 25922 after 16 to 18 hrs in presence of PMBN by CLSI method; type: functional; outline: as §2
[10] = test system: Mycolicibacterium fortuitum; experiment: Antimycobacterial activity against Mycobacterium fortuitum by pesto blue-dye based broth microdilution assay; type: functional
[11] = test system: Staphylococcus aureus; experiment: Antibacterial activity against methicillin-sensitive Staphylococcus aureus ATCC 29213 by CLSI method; type: functional; outline: as §3
[12] = test system: Staphylococcus aureus; experiment: Antibacterial activity against methicillin-resistant Staphylococcus aureus NR10193 by CLSI method; type: functional; outline: as §3
[13] = test system: Staphylococcus aureus; experiment: Antibacterial activity against methicillin-resistant Staphylococcus aureus NR10186 by CLSI method; type: functional; outline: as §3
[14] = test system: Staphylococcus aureus; experiment: Antibacterial activity against vancomycin-resistant Staphylococcus aureus VRS4 by CLSI method; type: functional; outline: as §3
[15] = test system: Staphylococcus aureus; experiment: Antibacterial activity against methicillin-resistant Staphylococcus aureus NR10194 by CLSI method; type: functional; outline: as §3
[16] = test system: Staphylococcus aureus; experiment: Antibacterial activity against Staphylococcus aureus ATCC 29213 after 16 to 18 hrs by CLSI method; type: functional; outline: as §1
[17] = test system: Staphylococcus aureus; experiment: Antibacterial activity against methicillin-resistant Staphylococcus aureus NR10129 by CLSI method; type: functional; outline: as §3
[18] = test system: Staphylococcus aureus; experiment: Antibacterial activity against methicillin-resistant Staphylococcus aureus NR10191 by CLSI method; type: functional; outline: as §3
[19] = test system: Staphylococcus aureus; experiment: Antibacterial activity against vancomycin-resistant Staphylococcus aureus VRS12 by CLSI method; type: functional; outline: as §3
[20] = test system: Staphylococcus aureus; experiment: Antibacterial activity against vancomycin-resistant Staphylococcus aureus VRS1 by CLSI method; type: functional; outline: as §3
[21] = Selectivity index, ratio of CC50 for African green monkey Vero cells to MIC for Staphylococcus aureus ATCC 29213; type: toxicity; conditions: read-out: Selectivity Index
Outline: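 Selectivity index is calculated as the Vero CC50 divided by the MIC against S. aureus ATCC 29213. CC50 comes from a 72 h MTT assay at 100–5 mg/L. MIC comes from CLSI broth microdilution at ~10⁶ CFU/mL, 37 °C, 16–18 h.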

[22] = test system: Staphylococcus aureus; experiment: Antibacterial activity against methicillin-resistant Staphylococcus aureus NR10198 by CLSI method; type: functional; outline: as §3
[23] = Cytotoxicity against African green monkey Vero cells after 72 hrs by MTT assay; type: cell-based; conditions: chlorocebus sabaeus
Outline: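 Vero cells are seeded at ~10³ per well and held 24 h at 37 °C, 5% CO₂. Compound at 100–5 mg/L is then added for 72 h. MTT is added at […], and formazan is dissolved in DMSO and read at 540 nm. CC50 is the lowest concentration giving 50% loss of viability. Doxorubicin is the positive control. Triplicate experiments.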

[24] = test system: Staphylococcus aureus; experiment: Antibacterial activity against methicillin-resistant Staphylococcus aureus NR119 by CLSI method; type: functional; outline: as §3
[25] = test system: Pseudomonas aeruginosa; experiment: Antibacterial activity against Pseudomonas aeruginosa ATCC 27853 after 16 to 18 hrs by CLSI method; type: functional; outline: as §1

| Compound | MIC [1] | MIC [2] | MIC [3] | MIC [5] | MIC [6] | MIC [7] | MIC [8] | MIC [10] | MIC [11] | MIC [12] | MIC [13] | MIC [14] | MIC [15] | MIC [16] | MIC [17] | MIC [18] | MIC [19] | MIC [20] | selectivity ratio [21] | MIC [25] | other results |
| --- | --- | --- | --- | --- | --- | --- | --- | --- | --- | --- | --- | --- | --- | --- | --- | --- | --- | --- | --- | --- | --- |
| N#Cc1ccc(/C=C/c2nc3ccccc3c(=O)n2-c2cccc(OCc3cn(Cc4ccccc4)nn3)c2)cc1 | > 64 µg/mL | > 64 µg/mL | > 64 µg/mL | > 64 µg/mL | > 64 µg/mL | 1 µg/mL (≈ 1.86 µM) | > 64 µg/mL | > 64 µg/mL | 1 µg/mL (≈ 1.86 µM) | 2 µg/mL (≈ 3.73 µM) | 2 µg/mL (≈ 3.73 µM) | 2 µg/mL (≈ 3.73 µM) | 1 µg/mL (≈ 1.86 µM) | 0.5 µg/mL (≈ 0.932 µM) | 2 µg/mL (≈ 3.73 µM) | 1 µg/mL (≈ 1.86 µM) | 2 µg/mL (≈ 3.73 µM) | 32 µg/mL (≈ 59.6 µM) | 40 | > 64 µg/mL | MIC [4]: > 64 µg/mL; MIC [9]: > 64 µg/mL; MIC [22]: 2 µg/mL (≈ 3.73 µM); CC50 at 72 h [23]: 20 µg/mL (≈ 37.3 µM); MIC [24]: 2 µg/mL (≈ 3.73 µM) |
| N#Cc1ccc(/C=C/c2nc3ccccc3c(=O)n2-c2cccc(OCc3cn(Cc4ccc([N+](=O)[O-])cc4)nn3)c2)cc1 | > 64 µg/mL | > 64 µg/mL | > 64 µg/mL | > 64 µg/mL | > 64 µg/mL |  | > 64 µg/mL | > 64 µg/mL |  |  |  |  |  | 2 µg/mL (≈ 3.44 µM) |  |  |  |  |  | > 64 µg/mL |  |
| COc1ccc(Cn2cc(COc3cccc(-n4c(/C=C/c5ccc(C#N)cc5)nc5ccccc5c4=O)c3)nn2)cc1 | > 64 µg/mL | > 64 µg/mL | > 64 µg/mL | > 64 µg/mL | > 64 µg/mL |  | > 64 µg/mL | > 64 µg/mL |  |  |  |  |  | 0.5 µg/mL (≈ 0.882 µM) |  |  |  |  |  | > 64 µg/mL |  |
| N#Cc1ccc(/C=C/c2nc3ccccc3c(=O)n2-c2cccc(OCc3cn(-c4cccc(Cl)c4)nn3)c2)cc1 | > 64 µg/mL | > 64 µg/mL | > 64 µg/mL | > 64 µg/mL | > 64 µg/mL | 0.5 µg/mL (≈ 0.898 µM) | > 64 µg/mL | > 64 µg/mL | 0.5 µg/mL (≈ 0.898 µM) | 1 µg/mL (≈ 1.8 µM) | 0.5 µg/mL (≈ 0.898 µM) | 0.5 µg/mL (≈ 0.898 µM) | 0.5 µg/mL (≈ 0.898 µM) | 0.5 µg/mL (≈ 0.898 µM) | 0.5 µg/mL (≈ 0.898 µM) | 1 µg/mL (≈ 1.8 µM) | 2 µg/mL (≈ 3.59 µM) | 32 µg/mL (≈ 57.4 µM) | 80 | > 64 µg/mL | MIC [4]: > 64 µg/mL; MIC [9]: > 64 µg/mL; MIC [22]: 0.5 µg/mL (≈ 0.898 µM); CC50 at 72 h [23]: 40 µg/mL (≈ 71.8 µM); MIC [24]: 0.5 µg/mL (≈ 0.898 µM) |
| N#Cc1ccc(/C=C/c2nc3ccccc3c(=O)n2-c2cccc(OCc3cn(Cc4cccc(Br)c4)nn3)c2)cc1 | > 64 µg/mL | > 64 µg/mL | > 64 µg/mL | > 64 µg/mL | > 64 µg/mL |  | > 64 µg/mL | > 64 µg/mL |  |  |  |  |  | 0.5 µg/mL (≈ 0.812 µM) |  |  |  |  |  | > 64 µg/mL |  |
| Cc1cccc(-n2cc(COc3cccc(-n4c(/C=C/c5ccc(C#N)cc5)nc5ccccc5c4=O)c3)nn2)c1 | > 64 µg/mL | > 64 µg/mL | > 64 µg/mL | > 64 µg/mL | > 64 µg/mL |  | > 64 µg/mL | > 64 µg/mL |  |  |  |  |  | 0.5 µg/mL (≈ 0.932 µM) |  |  |  |  | 40 | > 64 µg/mL | CC50 at 72 h [23]: 20 µg/mL (≈ 37.3 µM) |
| N#Cc1ccc(/C=C/c2nc3ccccc3c(=O)n2-c2cccc(OCc3cn(-c4ccc(Cl)cc4)nn3)c2)cc1 | > 64 µg/mL | > 64 µg/mL | > 64 µg/mL | > 64 µg/mL | > 64 µg/mL |  | > 64 µg/mL | > 64 µg/mL |  |  |  |  |  | 0.5 µg/mL (≈ 0.898 µM) |  |  |  |  | 40 | > 64 µg/mL | CC50 at 72 h [23]: 20 µg/mL (≈ 35.9 µM) |
| C[C@H]1COc2c(N3CCN(C)CC3)c(F)cc3c(=O)c(C(=O)O)cn1c23.C[C@H]1COc2c(N3CCN(C)CC3)c(F)cc3c(=O)c(C(=O)O)cn1c23.O [LEVOFLOXACIN] |  |  |  | 64 µg/mL |  | 8 µg/mL |  |  | 0.5 µg/mL | 32 µg/mL | 8 µg/mL | > 64 µg/mL | 0.5 µg/mL | 0.125 µg/mL | 0.5 µg/mL | 32 µg/mL | 32 µg/mL | 32 µg/mL |  | 0.5 µg/mL | MIC [22]: 32 µg/mL; MIC [24]: 16 µg/mL |
| C[C@@H](O)[C@H]1C(=O)N2C(C(=O)O)=C(S[C@@H]3CN[C@H](C(=O)N(C)C)C3)[C@H](C)[C@H]12 [MEROPENEM] |  |  |  |  |  | 64 µg/mL (≈ 167 µM) |  |  | 4 µg/mL (≈ 10.4 µM) | > 64 µg/mL | 16 µg/mL (≈ 41.7 µM) | > 64 µg/mL | 4 µg/mL (≈ 10.4 µM) |  | 16 µg/mL (≈ 41.7 µM) | > 64 µg/mL | > 64 µg/mL | > 64 µg/mL |  |  | MIC [22]: > 64 µg/mL; MIC [24]: > 64 µg/mL |
| CO[C@H]1/C=C/O[C@@]2(C)Oc3c(C)c(O)c4c(O)c(c(/C=N/N5CCN(C)CC5)c(O)c4c3C2=O)NC(=O)/C(C)=C\C=C\[C@H](C)[C@H](O)[C@@H](C)[C@@H](O)[C@@H](C)[C@H](OC(C)=O)[C@@H]1C [RIFAMPIN] |  | 4 µg/mL (≈ 4.86 µM) | 4 µg/mL (≈ 4.86 µM) |  |  |  |  |  |  |  |  |  |  |  |  |  |  |  |  |  | MIC [4]: 0.25 µg/mL; MIC [9]: 0.125 µg/mL |
| CN[C@H](CC(C)C)C(=O)N[C@H]1C(=O)N[C@@H](CC(N)=O)C(=O)N[C@H]2C(=O)N[C@H]3C(=O)N[C@H](C(=O)N[C@H](C(=O)O)c4cc(O)cc(O)c4-c4cc3ccc4O)[C@H](O)c3ccc(c(Cl)c3)Oc3cc2cc(c3O[C@@H]2O[C@H](CO)[C@@H](O)[C@H](O)[C@H]2O[C@H]2C[C@](C)(N)[C@H](O)[C@H](C)O2)Oc2ccc(cc2Cl)[C@H]1O [VANCOMYCIN] |  |  |  |  |  |  |  |  |  |  |  | > 64 µg/mL |  |  |  |  | > 64 µg/mL | > 64 µg/mL |  |  |  |
